# FXIIa inh = human FXIIa protease inhibitors, primary screen, biochemical, 1536-well. purified FXIIa, Boc-QGR-AMC fluorogenic substrate, 2 h. inhibition, % at 5 µM. 0.3% of 220,000 active. AID 800, 2007; in the data active = inhibition above about 40%;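 also: 0% = enzyme with no compound and 100% = blank without enzyme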
# FXIa inh 1536 = human FXIa protease inhibitors, primary screen, biochemical, 1536-well | Coagulation factor XI (Homo sapiens), P03951 | inhibition, % at 5 µM | 0.14% of 220,000 active | purified FXIa, Boc-Glu-Ala-Arg-AMC fluorogenic substrate | AID 798, 2007;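 active = inhibition of at least 40%; inactive = inhibition below 40%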;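 also: fluorescence of freed AMC excited at 355 nm; 0% = enzyme without compound and 100% = no enzyme blank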
# EP2 modulator = EP2 receptor modulators, cAMP readout, primary screen, cell-based, HTRF cAMP, PGE2 stimulation. Prostaglandin E2 receptor EP2 subtype (Homo sapiens), P43116. EP2-expressing cells, cAMP HTRF FRET, PGE2 co-stimulation. induction, % at 25 µM. 0.83% of 260,000 active. AID 940, 2007;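 active = compounds whose cAMP rise, as percent of the full-agonist control response, exceeds 60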;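 also: rat C6 glioma line stably carrying human EP2 under a CMV promoter; the protocol text gives 20 µM as final concentration; 100% = response of wells given 1 µM PGE2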
# Target sequence (P43116 whole entry, looked up): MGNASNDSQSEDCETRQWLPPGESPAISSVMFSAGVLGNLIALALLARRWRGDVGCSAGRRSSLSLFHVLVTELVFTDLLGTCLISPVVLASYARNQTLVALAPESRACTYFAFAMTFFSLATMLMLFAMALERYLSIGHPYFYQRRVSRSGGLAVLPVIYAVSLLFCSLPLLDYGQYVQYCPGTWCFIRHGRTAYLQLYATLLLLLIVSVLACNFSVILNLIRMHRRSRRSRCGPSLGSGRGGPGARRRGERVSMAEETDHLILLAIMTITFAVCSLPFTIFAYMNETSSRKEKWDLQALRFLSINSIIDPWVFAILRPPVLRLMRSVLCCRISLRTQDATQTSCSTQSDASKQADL
# thrombin 1536 = human alpha-thrombin inhibitors, primary screen, counter-screen for coagulation protease inhibitor project, biochemical, 1536-well, fluorogenic AMC substrate. Prothrombin (Homo sapiens), P00734. Boc-VPR-AMC fluorogenic substrate cleavage. inhibition, % at 5 µM. 0.26% of 220,000 active;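 active = inhibition at or above 40%; inactive = inhibition below 40%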;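 also: 0% = enzyme with no compound and 100% = wells without enzyme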
#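 System – human alpha-thrombin · Medium – pH 7.5 Tris (50 mM) with NaCl 150 mM, Tween 20 0.05% · Compound – single-point dosing at 5 µM, 0.2% DMSO · Incubation – enzyme reaction carried out at room temperature · Technique – fluorescence of released AMC, ex 355 nm, em 460 nm · Read-out basis – % inhibition of thrombin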
# EP2 antag = human EP2 receptor antagonists, primary screen, TR-FRET cAMP, C6 glioma cells; Prostaglandin E2 receptor EP2 subtype (Homo sapiens), P43116; C6 glioma cells expressing human EP2; cells stimulated with saturating PGE2; inhibition, % at 25 µM; 0.52% of 260,000 active;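 active = percent inhibition above 40 after rounding to a whole number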;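 also: rat C6 glioma host cells with rolipram phosphodiesterase inhibitor present; the protocol text gives 20 µM as final concentration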
# hK5 inh = human KLK5 protease inhibitors, primary screen, biochemical, 1536-well. recombinant hK5, fluorogenic AMC substrate cleavage. inhibition, % at 5 µM. 0.59% of 210,000 active. AID 873, 2007;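 active = inhibition of 40% or more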;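 also: 0% = enzyme controls without compound and 100% = no-enzyme blanks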
# Target sequence (Q9Y337 67-293 limits assumed): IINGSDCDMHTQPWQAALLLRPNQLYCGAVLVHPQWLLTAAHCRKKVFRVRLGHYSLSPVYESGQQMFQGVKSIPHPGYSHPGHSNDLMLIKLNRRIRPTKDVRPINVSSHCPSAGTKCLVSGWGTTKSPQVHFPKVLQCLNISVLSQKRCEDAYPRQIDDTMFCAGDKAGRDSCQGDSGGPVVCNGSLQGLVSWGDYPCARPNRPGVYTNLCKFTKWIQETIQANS
# Starred values were filed as active, the others as inactive; · = no result given. A selection: hits, their analogues and other compounds. The true share with any hit is near 2.1%.
SMILES,FXIIa inh,FXIa inh 1536,EP2 modulator,thrombin 1536,EP2 antag,hK5 inh
Cc1nn(C)c(C)c1/C=C(/C(=O)C(C)(C)C)n1cncn1,3,-2,13,-3,9,-1
CCNc1ccc(C(=O)OC(C(=O)NC(N)=O)C(C)C)cc1[N+](=O)[O-] (stereo unspecified),36,32,0,8,7,54*
O=C(Nc1nc2ccc(C(=O)N3CCCCC3)cc2s1)c1ccco1,·,·,-16,·,14,·
CCc1nc2ccc(NC(=O)c3cnc(SC)nc3)cc2[nH]1,·,·,-32,·,4,·
CCC1C(=NO)C(CC)C(c2ccccc2)NC1c1ccccc1 (stereo unspecified),28,19,63*,11,0,16
CC(C)c1ccc(NC(=O)c2ccc(Br)o2)cc1,50*,22,-39,25,24,30
COc1ccc(-c2nnc(SCC(=O)N(C(C)C)C(C)C)o2)cc1,·,·,-30,·,6,·
Cc1ccc2nc(N/N=C/c3cccc(C)n3)cc(C)c2c1,·,·,-45,·,40*,·
CC1=C(C(N)=O)C(c2ccccn2)n2nc(-c3ccccc3Cl)nc2N1 (stereo unspecified),30,6,20,36,3,43*
O=C(OCCNC(=O)c1cc2ccccc2oc1=O)c1cccnc1,12,-1,64*,0,10,3
O=c1[nH]c2cc3c(cc2cc1C(c1nnnn1C1CCCCC1)N1CCOCC1)OCCO3 (stereo unspecified),·,·,0,·,8,·
Oc1ccccc1/C=N/Nc1ccnc(SCc2ccccc2)n1,6,18,6,-4,9,-65
O=C(c1cccc(Cl)c1)N1CCN(Cc2ccncc2)CC1,13,5,20,-2,6,-24
COc1ccc(NC(=O)CSc2nc(N)c3cc4c(nc3n2)CC(C)(C)OC4)cc1,4,2,-7,-1,4,3
CCOC(=O)c1c(NC(=O)COc2ncnc3ccccc23)sc(C)c1CC,24,3,41,34,4,69*
N#CC(C#N)=C1C=CC=CN1/C(=C\c1ccccc1Cl)C(=O)c1ccccc1,2,-2,-30,-3,24,-10
O=C(O)CSc1cc(C(=O)c2ccccc2O)cn2c(=O)c3c(-c4ccccc4)csc3nc12,13,0,61*,-4,8,6
COC(=O)C1=C(C)NC(=O)C1(NC(=O)c1ccncc1)C(F)(F)F (stereo unspecified),-3,-5,10,2,8,-19
COc1cc(C(N)=O)cc(Br)c1OCc1ccccc1,17,9,32,-6,7,-10
Cc1cc2cc3c(cc2nc1SCC(=O)Nc1cccc(F)c1)OCO3,·,·,66*,·,17,·
Cn1c(SCC(=O)NC(C)(C)C)nnc1-c1ccc(C(C)(C)C)cc1,9,17,12,18,7,42*
COC(=O)c1ccc(CSc2nc3c(cnn3-c3ccc(C)c(C)c3)c(=O)[nH]2)o1,24,13,65*,-1,10,15
CCC(=O)N1CCc2cc(S(=O)(=O)CCC(=O)NCc3ccc4c(c3)OCO4)ccc21,15,15,7,2,·,41*
C=CCc1cc(CN2CCC(NC(C)=O)(c3ccc(F)cc3)CC2)cc(OC)c1O,·,·,-1,·,11,·
CC(=O)Nc1ccc(NS(=O)(=O)c2ccc(C)cc2)c([N+](=O)[O-])c1,5,-3,36,-1,15,0
SMILES,FXIIa inh,FXIa inh 1536,EP2 modulator,thrombin 1536,EP2 antag,hK5 inh
Cc1ccc2[nH]c3c(c2c1)CCC3=O,8,3,-15,-4,42*,-10
CCOc1cc(C2NC(=O)NC(C)=C2C(=O)Nc2ccccc2C)ccc1OCC(N)=O (stereo unspecified),·,·,1,·,6,·
CCOc1cc(C2NC(=O)NC(O)(C(F)(F)F)C2C(=O)c2ccc(Cl)cc2)ccc1O (stereo unspecified),27,8,-9,54*,14,28
COc1ccc(N(Cc2cc3ccccc3[nH]c2=O)C(=O)C2CCCO2)cc1 (stereo unspecified),7,0,3,2,19,5
CCOc1ccc(NC(=O)c2ccc(CNc3c(N4CCCC4)c(=O)c3=O)cc2)cc1,21,11,-24,41*,5,7
O[C@@H](c1cc(-c2ccccc2)nc2c1ccc1ccccc12)[C@@H]1CCCCN1,·,·,-11,·,84*,·
CC(C)c1cccc(C(C)C)c1NC(=O)C1COc2ccccc2O1 (stereo unspecified),·,·,20,·,4,·
CCOCc1nnc(NC(=O)c2ccc(NC(=O)C(C)C)cc2)s1,·,·,-24,·,8,·
COC(=O)c1[nH]c(C)c(/C(O)=C2\C(=O)C(=O)N(CCN(C)C)C2c2cccc(OC)c2OC)c1C (stereo unspecified),44*,5,-1,11,·,56*
COc1ccccc1NC(=O)CSc1nnnn1-c1ccc(C)cc1C,·,·,-84,·,17,·
N#Cc1sc2nc(-c3ccccc3)cc(C(F)(F)F)c2c1N,23,26,-2,50*,5,24
CC(=O)Nc1ccc(CN2CCc3c(nc(N4CC(C)OC(C)C4)[nH]c3=O)C2)cc1 (stereo unspecified),·,·,1,·,·,·
COc1ccc(CC(=O)n2nc(-c3ccccc3)nc2NCc2ccco2)cc1,13,6,13,93*,·,-19
CC(=O)[C@]1(O)CC[C@@H]2[C@H]3C[C@@H](C)C4=CC(=O)CC[C@@]4(C)[C@@H]3[C@@H](O)C[C@]21C,·,·,4,·,50*,·
COc1ccc(C(=O)N2CCC(c3ccncc3)CC2)c2ccccc12,·,·,-60,·,·,·
COc1ccccc1Nc1nc(NCc2ccco2)c2ccccc2n1,11,0,-14,1,12,0
COc1cccc(C2(O)CCN(CCNC(=O)CN3CCC(C)CC3)CC2)c1,·,·,-34,·,7,·
Cc1cc(C(=O)CSc2nnnn2C)c(C)n1-c1cccc(F)c1,23,14,-36,49*,15,34
Cc1cc(C)cc(NC(=O)CSc2nnc(-c3cccnc3)n2C)c1,·,·,6,·,13,·
O=C(COC(=O)c1ccccc1Br)Nc1ccc(F)cc1,41*,35,-83,5,3,22
COC(=O)C1C/C(=N\NS(=O)(=O)c2ccc(C)cc2)c2sccc2C1 (stereo unspecified),8,8,36,1,9,-9
Cc1ccnc(N2CCC(C(=O)Nc3cc(F)ccc3C)CC2)n1,·,·,-23,·,17,·
